Compound activity (PubChem BioAssay)
Shown are actives, neighbours in structure and some others; about 2.9% of the full set was active somewhere.
TRPC6 act – activates the mouse TRPC6 cation channel. 0.13% of 310,000 active. B-score at 10 µM. Q61143. HEK293-TRPC6 membrane potential dye fluorescence; hits give high values;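 active means B-score of the integrated fluorescence ratio above library mean plus 3 SD, and starting fluorescence ratio within library mean plus 5 SD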;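 further: higher score means more depolarization so channel activation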
TRPC4 act – activators of mouse TRPC4 channel; 0.49% of 310,000 active; B-score at 10 µM; Q9QUQ5; HEK293 TRPC4beta/mu-opioid, Fluo4 calcium fluorescence; hits give high values;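 active means B-score above 5 SD of library B-scores, and initial fluorescence ratio not above library mean plus 5 SD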;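 further: positive B-score marks a calcium rise read as TRPC4 activation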
Target sequence (Q9QUQ5 whole entry, looked up): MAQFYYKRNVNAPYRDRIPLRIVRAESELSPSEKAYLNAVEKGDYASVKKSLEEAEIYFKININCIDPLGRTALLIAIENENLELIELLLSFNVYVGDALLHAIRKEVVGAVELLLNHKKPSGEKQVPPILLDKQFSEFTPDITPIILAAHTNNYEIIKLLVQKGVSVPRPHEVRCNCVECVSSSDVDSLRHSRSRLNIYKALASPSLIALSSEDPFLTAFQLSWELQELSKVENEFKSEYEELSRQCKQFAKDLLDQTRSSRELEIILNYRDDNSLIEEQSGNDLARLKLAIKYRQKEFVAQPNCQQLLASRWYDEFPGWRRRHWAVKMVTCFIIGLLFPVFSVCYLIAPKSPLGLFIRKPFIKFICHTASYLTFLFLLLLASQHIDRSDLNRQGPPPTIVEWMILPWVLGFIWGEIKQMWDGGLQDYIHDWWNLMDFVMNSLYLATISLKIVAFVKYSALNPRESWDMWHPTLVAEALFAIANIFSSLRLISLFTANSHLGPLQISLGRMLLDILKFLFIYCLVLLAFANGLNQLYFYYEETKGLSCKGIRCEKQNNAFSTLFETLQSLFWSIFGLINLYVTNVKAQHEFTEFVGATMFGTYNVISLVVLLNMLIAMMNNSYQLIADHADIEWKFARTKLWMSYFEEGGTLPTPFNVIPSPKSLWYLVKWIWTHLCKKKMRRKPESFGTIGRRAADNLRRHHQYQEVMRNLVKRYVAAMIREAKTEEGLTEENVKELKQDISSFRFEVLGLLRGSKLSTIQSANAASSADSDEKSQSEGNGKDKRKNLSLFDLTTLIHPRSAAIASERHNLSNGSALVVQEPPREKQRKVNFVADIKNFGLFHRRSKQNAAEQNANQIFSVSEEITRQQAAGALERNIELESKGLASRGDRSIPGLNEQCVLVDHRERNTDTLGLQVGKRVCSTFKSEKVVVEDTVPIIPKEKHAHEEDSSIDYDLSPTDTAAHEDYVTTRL
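Material: TRPC4beta and mu-opioid receptor HEK293 stable cells | Incubation: 45 min room-temperature Fluo4 loading, 110 s read | Detection: Kinetic Fluo4 calcium fluorescence | Measure: Integrated baseline-normalised fluorescence ratio, converted to per-well B score | Benchmarks: Low control buffer alone, high control maximal DAMGO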
TRPC4 block – TRPC4 (mouse) channel inhibition; Q9QUQ5; HEK293 TRPC4beta/mu-opioid, DAMGO-evoked Fluo4 calcium flux; hits give low values; B-score at 10 µM; 0.39% of 300,000 active; AID 2247;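 active means B-score over 3 SD under the library average, no early fluorescence shift, positive overall ratio signal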
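Assay system: Stable TRPC4beta/mu-opioid receptor HEK293 cells | Reagent: DAMGO in two steps, submaximal then maximal | Compound dosing: Single concentration per test compound | Signal: Fluo4 Ca2+ flux fluorescence | Evaluation: Per-well B score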
TRPC4 potent – allosterically enhances the mouse TRPC4 cation channel | HEK293 TRPC4beta/mu-opioid, DAMGO EC20, Fluo-4 Ca2+ flux; hits give high values | 0.42% of 310,000 active | AID 2227 | B-score at 10 µM | Q9QUQ5;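 active means B-score of calcium response area above 5 SD of library B-scores, with initial fluorescence ratio within 5 SD of library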;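 further: B-score of integrated fluorescence ratio over time as area under calcium response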
Kir21 block – inhibitors of mouse Kir2.1 inward-rectifier potassium channel | B-score at 10 µM | 0.85% of 310,000 active | HEK293-Kir2.1, FluxOR thallium flux fluorescence; hits give low values;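 active means fluorescence ratio B-score at or below minus 3 SD of library scores, with starting-brightness B-score within 2 SD, cut at about -4.2 in these data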;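 further: channel flux triggered by added potassium and thallium sulfate stimulus; B-score of peak minus minimum fluorescence over baseline after thallium stimulus; more negative B-score means stronger Kir2.1 block with less thallium influx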
TRPC6 inhibitor – blocks the mouse TRPC6 cation channel; AID 2553; Q61143; HEK293-TRPC6, membrane potential dye, ACh-evoked depolarization; hits give low values; 1.1% of 310,000 active; B-score at 10 µM;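 active means B-score under library mean minus 3 SD, initial fluorescence not abnormally high, positive integrated signal ratio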;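 further: B-score derived from integrated fluorescence ratio over the kinetic read; more negative B-score means stronger inhibition of depolarization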
TRPC4 spec 2 – second check of whether TRPC6 inhibitors also affect mouse TRPC4; shares compounds with TRPC6 inhibitor; HEK293 TRPC4/MOR, membrane potential dye fluorescence; channel activated by saturating DAMGO dose; inhibition, % at 10 µM; 42% of 920 active; AID 2776;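 active means compounds whose fluorescence signal differed from control wells by over 3 SD, either direction, in both duplicate plates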
TRPC4 spec – selectivity of TRPC6 inhibitors: effect on mouse TRPC4. shares compounds with TRPC6 inhibitor. HEK293 TRPC4/mu-opioid, membrane potential fluorescence. activity change, negative = inhibition, % at 10 µM. 61% of 920 active. AID 2777;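 active means rise or fall in signal beyond 3 SD of buffer-only wells in both replicate plates, either sign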;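 further: integrated kinetic ratio of fluorescence range over baseline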
HEK293 MPD ctr 2-1 – parental HEK293 nonspecific activity of TRPC6 inhibitors, second screen; shares compounds with TRPC6 inhibitor; parental HEK293 membrane potential dye fluorescence; maximal acetylcholine challenge after compound addition; signal change vs control, % at 10 µM; 31% of 920 active;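 active means membrane potential signal moving either way by over 3 SD of the maximum-effect control, in both duplicate plates, meaning non-specific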
HEK293 MPD ctr-1 – parental HEK293 nonspecific activity of TRPC6 inhibitors; shares compounds with TRPC6 inhibitor; parental HEK293 membrane potential dye fluorescence; membrane potential signal change, % at 10 µM; 60% of 920 active; AID 2780;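 active means membrane potential signal shifting up or down by more than 3 SD of buffer-only wells, on both duplicate plates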
HEK293 MPD ctr-2 – counter-screen for TRPC6 modulators: effect in parental HEK293 cells; shares compounds with TRPC6 inhibitor; membrane potential dye fluorescence; membrane potential signal change, % at 10 µM; 51% of 2,400 active; AID 488924;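 active means membrane potential signal moves up or down beyond 5 SD from buffer-only wells, on both duplicate plates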
HEK293 MPD ctr 2-2 – second counter-screen for TRPC6 modulators: effect in parental HEK293 cells | shares compounds with TRPC6 inhibitor | membrane potential dye fluorescence; after compound, maximal acetylcholine stimulation | inhibition, % at 10 µM | 14% of 2,400 active | AID 488926;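 active means membrane potential signal drops by more than 5 SD from the mean control signal, in both duplicate plates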;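 further: plate controls were acetylcholine ECmax control wells for no effect and buffer only wells for full effect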
TRPC4/MOR mod – mouse TRPC4 off-target activity of TRPC6 modulators; 69% of 2,400 active; percent change from control (negative = decrease, positive = increase), % at 10 µM; HEK293 TRPC4/mu-opioid, membrane potential fluorescence; shares compounds with TRPC6 inhibitor; AID 488927;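 active means membrane potential signal moved up or down beyond 5 SD of buffer control wells, in both duplicate plates, actives on both sides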;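 further: plate controls were assay buffer wells for no effect and DAMGO maximal-effect wells for full effect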
TRPC4 ctr inh 2 – second selectivity test of TRPC6 modulators against mouse TRPC4; shares compounds with TRPC6 inhibitor; HEK293 TRPC4/mu-opioid, membrane potential dye fluorescence; stimulated with maximal-effect DAMGO; inhibition, % at 10 µM; 55% of 2,400 active; AID 488928;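 active means drop in membrane potential signal beyond 5 SD of the control wells in both duplicate plates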;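 further: TRPC4 counter screen for TRPC6 hits run under conditions tuned for TRPC6 not TRPC4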
TRPC6 block conf – mouse TRPC6 inhibitor confirmation | inhibition, % at 10 µM | AID 488960 | HEK293-TRPC6, membrane potential dye, ACh-evoked depolarization | 43% of 3,300 active | shares compounds with TRPC6 inhibitor;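 active means fluorescence ratio falls more than 5 SD below the full-stimulation control mean, in both duplicate runs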;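 further: integrated fluorescence ratio of peak minus minimum over baseline after agonist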
TRPC6 act conf – confirmation of mouse TRPC6 activators; shares compounds with TRPC6 inhibitor; HEK293-TRPC6 membrane potential dye fluorescence, FDSS; activation, % at 10 µM; 11% of 2,800 active; AID 488961;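 active means ratio signal rise beyond 5 SD above unstimulated control wells' mean, seen in both duplicate runs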;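 further: plate controls were buffer EC0 wells for no effect and acetylcholine ECmax response for full effect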
* marks the source's active call; other numbers are inactive results; i = inactive; / = not tested or not shown.

SMILES	TRPC6 act	TRPC4 act	TRPC4 block	TRPC4 potent	Kir21 block	TRPC6 inhibitor	HEK293 MPD ctr-2	HEK293 MPD ctr 2-2	TRPC4/MOR mod	TRPC4 ctr inh 2	TRPC6 block conf	TRPC6 act conf	others
O=C(NNc1ncnc2ccccc12)c1cccc(Cl)c1	i	i	i	i	0.35	i	/	/	/	/	/	/
O=C(CC1OC(=O)c2ccccc21)Nc1cc(Cl)ccc1N1CCCC1 (stereo not drawn)	i	i	i	i	-0.59	i	/	/	/	/	/	/
COc1ccc(-n2nc3c(c2NC(=O)c2ccc(S(=O)(=O)N4CCOCC4)cc2)CS(=O)(=O)C3)cc1	i	i	i	i	-0.83	i	/	/	/	/	/	/
CN1CCc2c1nc1ccccc1c2NC(=O)CN1CCCC1	i	i	i	i	-0.16	-6.5*	-278%*	i	-46%*	46%*	i	i
CC(C)C(NC(=O)/C=C/c1ccc(F)cc1)C(C)C	i	i	i	i	-0.01	-6.9*	/	/	/	/	i	i	TRPC4 spec 2=i;TRPC4 spec=i;HEK293 MPD ctr 2-1=i;HEK293 MPD ctr-1=i
CCOc1ccc(S(=O)(=O)N2CCCCC2)cc1NC(=O)Cc1cccs1	i	i	i	i	0.15	i	/	/	/	/	/	/
COCCC(=O)N1CCC(Oc2ccc(C(=O)NC3CCOC(C)(C)C3)cc2)CC1 (stereo not drawn)	i	i	i	i	0.04	i	/	/	/	/	/	/
O=C(OCCN1CCOCC1)c1ccc(Cl)cc1Cl	i	i	i	i	0.81	i	/	/	/	/	/	/
CCN(CC)CCNc1nc2c(c(=O)[nH]c(=O)n2C)n1CC(O)COc1ccc(Cl)cc1Cl (stereo not drawn)	i	i	i	i	0.33	-8.8*	-308%*	58%*	-56%*	35%*	42%*	i
CCOc1cccc2sc(N(CCN(CC)CC)C(=O)c3cccc([N+](=O)[O-])c3)nc12	i	i	i	i	-0.08	-5*	i	i	-10%*	62%*	i	/
CCOc1ccc(CCNC(=O)c2ccc(C)c(NC3=NC4CS(=O)(=O)CC4S3)c2)cc1 (stereo not drawn)	i	i	i	i	-0.71	i	/	/	/	/	/	/
CC(C)CCN1CCN(Cc2cccc(-n3cccn3)c2)CC1CCO (stereo not drawn)	i	i	i	i	-0.09	i	/	/	/	/	/	/
Cc1cccc(OCC(=O)Nc2ccc(S(=O)(=O)N3CCN(C)CC3)cc2)c1	i	i	i	i	0.07	i	/	/	/	/	/	/
N=c1n(CC(=O)c2cccs2)c2ccccc2n1Cc1ccccc1	i	i	i	i	-3	-9.7*	/	/	/	/	65%*	i	TRPC4 spec 2=33%*;TRPC4 spec=i;HEK293 MPD ctr 2-1=i;HEK293 MPD ctr-1=2.0%*
Oc1ccccc1Nc1nc(NCC2CCCO2)c2ccccc2n1 (stereo not drawn)	i	i	i	i	-12*	-15*	/	/	/	/	75%*	i	TRPC4 spec 2=28%*;TRPC4 spec=-22%*;HEK293 MPD ctr 2-1=i;HEK293 MPD ctr-1=-273%*
O=S(=O)(NC1CCCCC1N1CCOCC1)c1ccc(Cl)cc1 (stereo not drawn)	i	i	i	i	-2.6	i	/	/	/	/	/	/
COC(=O)c1ccc(CN2CCC(n3nccc3NC(=O)C3CCCC3)CC2)cc1	i	i	i	i	0.19	i	/	/	/	/	/	/
O=C(NCC(=O)N(c1ccc2c(c1)OCCO2)C(C(=O)NC1CCCC1)c1ccco1)c1ccco1 (stereo not drawn)	i	i	i	i	-0.19	-7.7*	/	/	/	/	62%*	/	TRPC4 spec 2=i;TRPC4 spec=1.1%*;HEK293 MPD ctr 2-1=i;HEK293 MPD ctr-1=0.7%*
CCCC[n+]1ccc(-c2nc3ccc([N+](=O)[O-])cc3[nH]2)cc1	i	i	i	i	-0.98	-6.8*	/	/	/	/	73%*	i	TRPC4 spec 2=56%*;TRPC4 spec=-17%*;HEK293 MPD ctr 2-1=-90%*;HEK293 MPD ctr-1=-262%*
O=[N+]([O-])c1ccc(N2CCCC2)cc1NC1CC1	i	i	i	i	0.44	i	/	/	/	/	/	/
C=CCn1c(SCC(=O)Nc2sc3c(c2C#N)CCC3)nnc1C1COc2ccccc2O1 (stereo not drawn)	i	i	i	i	-1	i	/	/	/	/	/	/
Cc1cccc(C(=O)NN2C(=O)C3C(c4ccccc4)C=CC(c4ccccc4)C3C2=O)c1 (stereo not drawn)	i	i	i	i	0.29	-5*	i	i	i	i	i	i
CCOc1ccc(C(C(=O)NC(C)(C)C)N(CCOC)C(=O)CCC(=O)Nc2ccccn2)cc1 (stereo not drawn)	i	i	i	i	0.38	i	/	/	/	/	/	/
CCCn1nc([N+](=O)[O-])c(C(C#N)c2nc3ccccc3s2)c(Cl)c1=O (stereo not drawn)	i	i	i	i	-3.1	-13*	-210%*	i	-36%*	83%*	66%*	i
CN(C)S(=O)(=O)c1ccc(N2CCCC2)c(C(=O)N2CCC(C(N)=O)CC2)c1	i	i	i	i	0.15	i	/	/	/	/	/	/
COc1cccc2oc3ccc(C#CC4(N)CCCCC4)cc3c(=O)c12	i	i	i	i	-1.8	-11*	/	/	/	/	i	i	TRPC4 spec 2=68%*;TRPC4 spec=i;HEK293 MPD ctr 2-1=237%*;HEK293 MPD ctr-1=i
